Assay outcomes as filed in PubChem.
The list is not random: actives were taken first. Their share in the collection is about 1.4%.
NR2E3 ag-1 = agonists of human nuclear receptor NR2E3; GST-NR2E3/biotin-RetCOR TR-FRET, 1536-well; AID 2300; Q9Y5X4; inhibition of corepressor binding, % at 4.78 µM; 320,000 tested, 0.12% active;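 active = percent inhibition above the cutoff of mean plus 3 SD of all tested compounds, set per screening campaign, cut at about 20% in these data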;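 also: 0% = DMSO wells and 100% = biotin wells as full block of FRET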
Target sequence (Q9Y5X4 whole entry, looked up): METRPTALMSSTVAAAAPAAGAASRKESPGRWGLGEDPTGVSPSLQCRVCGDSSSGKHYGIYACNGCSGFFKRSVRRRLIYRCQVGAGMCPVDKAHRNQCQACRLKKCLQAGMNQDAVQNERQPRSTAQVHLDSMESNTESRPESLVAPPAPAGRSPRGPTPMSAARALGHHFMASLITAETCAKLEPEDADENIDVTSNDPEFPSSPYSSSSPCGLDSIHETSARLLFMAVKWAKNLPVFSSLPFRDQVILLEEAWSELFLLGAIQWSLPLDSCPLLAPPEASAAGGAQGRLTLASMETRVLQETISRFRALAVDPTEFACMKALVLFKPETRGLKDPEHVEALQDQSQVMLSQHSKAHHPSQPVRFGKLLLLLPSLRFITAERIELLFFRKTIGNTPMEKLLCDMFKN
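Material: NR2E3–RetCOR corepressor complex / Incubation: Compound–protein incubation for 5 h at 4 °C / Dosing: compound at 4.8 µM, single dose / Detection: time-resolved FRET / Benchmarks: high control biotin, low control 0.6% DMSO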
PG9 binder = PG9 antibody binding by small molecule | AID 624416 | inhibition, % at 6.7 µM | 360,000 tested, 0.43% active | TR-FRET gp120-PG9 antibody binding; in the data active = inhibition above about 8.5%
NR2E3 ag-2 = human photoreceptor-specific nuclear receptor agonism | 360,000 tested, 0.35% active | AID 602229 | inhibition of corepressor binding, % at 3.98 µM | CHO-S Gal4-NCOR/VP16-NR2E3 two-hybrid, luciferase | Q9Y5X4;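 active = inhibition above the mean of all tested compounds plus 3 SD, cut at about 70% in these data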;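 also: 0% = DMSO with NR2E3 transfected cells and 100% = cells lacking NR2E3 construct; higher means lower luciferase signal from less NR2E3 corepressor binding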
Rev-erbA mod = modulates human Rev-erb alpha binding to DNA; activity, % at 10 µM; Rev-erbα–FITC-DNA binding, fluorescence polarization, 90 min; P20393; AID 1259318; 370,000 tested, 0.79% active;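 active = activity above about 14%, limit read from the data; passing the limit was not always enough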;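 also: 0% = DMSO wells with 35 nM protein and 100% = DMSO wells with 750 nM protein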
NR2E3 agonist cf = confirmation of human NR2E3 nuclear receptor agonists | shares compounds with NR2E3 ag-1 | cell-free NR2E3 corepressor release, TR-FRET, 5 h | activation (reported as inhibition), % at 3.98 µM | 360 tested, 39% active | AID 2379; in the data active = activation above about 20%
PPARg-NCOR2 ctr = releases PPARgamma from NCOR2 in NR2E3 counter-screen. AID 504787. shares compounds with NR2E3 ag-1. 360 tested, 45% active. TR-FRET PPARg-NCOR2 coregulator interaction, biochemical. inhibition, % at 3.98 µM; in the data active = inhibition above about 20%;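 also: 0% = DMSO vehicle and 100% = wells without protein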
PG9 bind confirm = PG9 antibody binding, confirmed | shares compounds with PG9 binder | TR-FRET PG9 antibody binding, biochemical | inhibition, % at 6.7 µM | 1,500 tested, 90% active; in the data active = inhibition above about 9%
PGV04 counter = counter-screen for PG9 binders: binding control antibody PGV04; 1,500 tested, 95% active; shares compounds with PG9 binder; TR-FRET PGV04 antibody-gp120 binding, biochemical; inhibition, % at 6.7 µM; AID 651604; in the data active = inhibition above about 9.5%
* hit, by the source's call; nt = no result shown.

SMILES	NR2E3 ag-1	PG9 binder	NR2E3 ag-2	Rev-erbA mod	NR2E3 agonist cf	PPARg-NCOR2 ctr	PG9 bind confirm	PGV04 counter
Cc1cc(N2C(=O)C(O)=C(C(=O)c3cc4ccccc4o3)C2c2ccc([N+](=O)[O-])cc2)no1 (stereo unspecified)	-1	-3	18	-5	nt	nt	nt	nt
CCOC(=O)[C@@]12CN(C(=O)OC(C)(C)C)CC=C1N(Cc1ccc(OC)cc1)C(=O)[C@H]2CC(=O)N1CCC(c2ccccc2)CC1	nt	nt	nt	-2	nt	nt	nt	nt
C[C@@H](N)C(=O)Nc1ccc(Cl)cc1C(=O)c1ccc[nH]1	nt	nt	nt	-1	nt	nt	nt	nt
O=S(=O)(Nc1ccccc1)c1ccc(-c2cnc(C3CC3)o2)cc1	1	0	16	-1	nt	nt	nt	nt
COc1ccc(-c2coc3c(C(=O)NCCN4CCOCC4)cccc23)c(C)c1	nt	-1	-11	-6	nt	nt	nt	nt
CCOc1ccc(Br)cc1C(=O)Nc1ccc(C(=O)NCC(C)C)cc1	34*	24*	5	6	33*	38*	24*	31*
CCC1(C)Cc2ccccc2-c2[nH]c(=S)[nH]c(=O)c21 (stereo unspecified)	31*	32*	12	-1	20*	17	6	8
COc1ccc(N2CCN(C(=S)NC(=O)c3cccs3)CC2)c([N+](=O)[O-])c1	-1	0	1	3	nt	nt	nt	nt
O=C(Nc1ccc2c(c1)OCO2)OC1CC2CC1[C@H]1CCCCN1[C@H]2Cc1ccccc1 (stereo partly specified)	nt	nt	nt	1	nt	nt	nt	nt
CCOc1cccc(C2C(C(=O)c3ccc(C)o3)=C(O)C(=O)N2CCCn2ccnc2)c1 (stereo unspecified)	24*	9.1*	-9	0	29*	28*	15*	19*
O=c1[nH]c(Nc2ccccc2)cc2ccccc12	27*	-3	0	-10	-5	0	nt	nt
C=CCC1(CC=C)CCCN1C(=O)c1cc(COc2ccc(F)c(F)c2)on1	-3	0	-7	5	nt	nt	nt	nt
COCCCN1C(=O)C(O)=C(C(=O)c2ccc(C)o2)C1c1cccc(Br)c1 (stereo unspecified)	45*	19*	-32	1	20*	20*	20*	26*
Nc1ccc2c(c1)C(=O)C(=O)c1ccccc1-2	20*	-42	70	-21	9	48*	nt	nt
Cc1cccc(NC(=O)CSc2nnc(-c3cc(C)n(-c4ccccc4)c3C)o2)c1C	1	-2	-21	3	nt	nt	nt	nt
O=C(C1=C(O)C(=O)N(CCc2ccccc2)C1c1ccncc1)c1cc2ccccc2o1 (stereo unspecified)	34*	19*	-9	-5	31*	31*	30*	40*
COC(=O)[C@]12C[C@H](CC(=O)NCCCCc3ccccc3)C(=O)N(CCC3=CCCCC3)C1=C[C@H](C(C)C)O[C@@H]2C1CC1	nt	nt	nt	4	nt	nt	nt	nt
O=S(=O)(Nc1cccnc1)c1ccc(Br)c2ccccc12	30*	15*	14	5	17	21*	24*	30*
CCCCCCSc1cc(-c2nc3ccc(Cl)cn3c2NC2CCCCC2)ccc1OC	1	0	25	11	nt	nt	nt	nt
Cc1cc(C)c(OCC(=O)Nc2ccc3c(c2)OCO3)cc1C	29*	18*	-5	7	12	18	20*	24*
O=C1c2cccnc2C(=O)N1CO	0	4	-4	0	nt	nt	nt	nt
C/C=C/C(=O)N1CCc2cc(S(=O)(=O)N(C)Cc3ccco3)ccc21	nt	nt	nt	0	nt	nt	nt	nt
Cn1c(=S)[nH]c2c(c1=O)C(C)(C)Cc1ccccc1-2	39*	17*	15	-5	41*	35*	11*	11*
CCN(c1ccccc1)S(=O)(=O)c1ccc2[nH]cc(C(=O)N3CCOCC3)c(=O)c2c1	2	9.1*	7	-6	nt	nt	8	9.9*
CC(C)(C)C1CCc2c(sc(NC(=O)c3cccs3)c2C(N)=O)C1 (stereo unspecified)	3	-1	13	6	nt	nt	nt	nt
SMILES	NR2E3 ag-1	PG9 binder	NR2E3 ag-2	Rev-erbA mod	NR2E3 agonist cf	PPARg-NCOR2 ctr	PG9 bind confirm	PGV04 counter
Cc1nn(CCc2nn[nH]n2)c2nc(-c3ccc(Br)cc3)cc(C(F)(F)F)c12	25*	19*	4	1	37*	33*	27*	37*
COc1ccc(NC(=O)CSc2nc(N)c3cc4c(nc3n2)CCCC4)cc1	-2	-1	-42	-2	nt	nt	nt	nt
CC(C)C[C@@H]1COc2cc(Br)ccc2S(=O)(=O)N1Cc1cn(Cc2ccc(F)cc2)nn1	nt	nt	nt	-3	nt	nt	nt	nt
Cc1cccc(NC(=O)C2CCN(S(=O)(=O)c3cccc4nsnc34)CC2)c1	3	-1	-3	6	nt	nt	nt	nt
O=C(NN1C(=O)/C(=C/C=C/c2ccco2)SC1=S)c1ccncc1	25*	-2	-16	-27	1	8	nt	nt
COc1ccc([C@H]2CC(=O)C=C(c3ccnc4ccc(Cl)cc34)C2)cc1	2	-4	89*	-2	nt	nt	nt	nt
Cc1ccc(C(=O)NC2CCCCN(C(C)C)C2=O)cc1 (stereo unspecified)	nt	nt	nt	11	nt	nt	nt	nt
O=S1(=O)c2ccc(N3CC[C@@H](O)C3)cc2OCCCN1C1CC1	nt	nt	nt	5	nt	nt	nt	nt
